Usually GI50 stands for the concentration giving 50% growth inhibition. A low value points to more potent growth inhibition.

Holding throughout (type): functional
In one assay the test system is MDA-MB-231. The assay can be described thus: Anticancer activity against human MDA-MB-231 cells after 48 hrs by sulforhodamine B assay. Particulars: MDA-MB-231, 48 h. Summed up: (§1)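 NCI 60-cell-line screen. Cells grown in RPMI 1640 with 5% FBS and 2 mM L-glutamine, plated at 5000–40,000 cells/well, and preincubated 24 h at 37 °C under 5% CO2. Compounds were taken from DMSO stocks and tested at five final concentrations, 10^-4 to 10^-8 M, for 48 h. Cells were TCA-fixed, stained with 0.4% SRB, and read at 515 nm. GI50, TGI and LC50 were derived as log molar values.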
For orientation: In SRB staining, fixed cells bind dye roughly in proportion to their protein.

The next assay relates to K562. The assay can be described thus: Anticancer activity against human K562 cells after 48 hrs by sulforhodamine B assay. The following applies: K562, 48 h. Summed up:
as §1

A further assay deals with SNB-75. The assay can be described thus: Anticancer activity against human SNB75 cells after 48 hrs by sulforhodamine B assay. The following applies: SNB-75, 48 h. Summed up: (§2)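 NCI 60-cell-line panel; cells grown in RPMI 1640 with 5% FBS and 2 mM L-glutamine, plated at 5000–40,000 cells/well and preincubated 24 h at 37 °C, 5% CO2. Compounds came from DMSO stocks diluted in medium with gentamicin and were tested at five final concentrations, 10^-4 to 10^-8 M, for 48 h. Cells were fixed with TCA, stained with SRB and read at 515 nm. GI50, TGI and LC50 were derived as log molar values.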

The subject of a further assay is SNB-19. The assay can be described thus: Anticancer activity against human SNB19 cells after 48 hrs by sulforhodamine B assay. Particulars: SNB-19, 48 h. Summed up: as §2
Another assay deals with HCC 2998. The assay can be described thus: Anticancer activity against human HCC2998 cells after 48 hrs by sulforhodamine B assay. The following applies: HCC 2998, 48 h. Summed up:
as §1

Another assay deals with MCF7. The assay can be described thus: Anticancer activity against human MCF7 cells assessed as cell growth at 100 uM after 48 hrs by Alamar blue assay relative to control. Particulars: MCF7, 48 h, read-out: Activity. Summed up:
(§3)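 NCI one-dose pre-test on MCF7, NCI-H460 and SF-268. Cells were inoculated and preincubated, then exposed to a single 10^-4 M concentration for 48 h. End-point was alamar blue. Results are percent growth versus untreated control cells, with negative values indicating cell kill.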
For orientation: Alamar Blue is a resazurin reagent that responds to reducing activity.

A further assay relates to NCI-H522. The assay can be described thus: Anticancer activity against human NCI-H522 cells after 48 hrs by sulforhodamine B assay. Particulars: NCI-H522, 48 h. Summed up:
as §1

The subject of a further assay is LOX IMVI. The assay can be described thus: Anticancer activity against human LOXIMVI cells after 48 hrs by sulforhodamine B assay. Summed up:
as §1

The test system of the next assay is A549. The assay can be described thus: Anticancer activity against human A549 cells after 48 hrs by sulforhodamine B assay. Particulars: A549, 48 h. Summed up:
as §1

The next assay deals with RXF 393. The assay can be described thus: Anticancer activity against human RXF393 cells after 48 hrs by sulforhodamine B assay. Particulars: RXF 393, 48 h. Summed up: as §1
The subject of the next assay is CCRF-CEM. The assay can be described thus: Anticancer activity against human CCRF-CEM cells after 48 hrs by sulforhodamine B assay. Summed up: as §1
A short description of assay [1]: Anticancer activity against human RPMI8266 cells after 48 hrs by sulforhodamine B assay. Summed up:
as §1

For another assay, the system named is SF-268. The assay can be described thus: Anticancer activity against human SF268 cells assessed as cell growth at 100 uM after 48 hrs by Alamar blue assay relative to control. The following applies: SF-268, 48 h, read-out: Activity. Summed up:
as §3

The test system of a further assay is HL-60(TB). The assay can be described thus: Anticancer activity against human HL-60(TB) cells after 48 hrs by sulforhodamine B assay. Particulars: HL-60, 48 h. Summed up:
(§4)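 NCI 60-cell-line screen. Cells were grown in RPMI 1640 with 5% FBS and 2 mM L-glutamine, seeded at 5000–40,000 cells/well and preincubated 24 h at 37 °C, 5% CO2. Compounds in DMSO were diluted in medium with gentamicin and tested at five concentrations (10^-4 to 10^-8 M) for 48 h. Cells were then fixed with TCA, stained with SRB and read at 515 nm.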

The test system of the next assay is OVCAR-5. The assay can be described thus: Anticancer activity against human OVCAR5 cells after 48 hrs by sulforhodamine B assay. Particulars: OVCAR-5, 48 h. Summed up: as §1
For the next assay, the system named is NCI-H460. The assay can be described thus: Anticancer activity against human NCI-H460 cells assessed as cell growth at 100 uM after 48 hrs by Alamar blue assay relative to control. Particulars: NCI-H460, 48 h, read-out: Activity. Summed up:
as §3

A further assay relates to MDA-N. The assay can be described thus: Anticancer activity against human MDA-N cells after 48 hrs by sulforhodamine B assay. Summed up:
as §1

In a further assay the test system is NCI-H23. The assay can be described thus: Anticancer activity against human NCI-H23 cells after 48 hrs by sulforhodamine B assay. Particulars: NCI-H23, 48 h. Summed up:
as §4

Consider `O=C(Nc1nc2ccccc2s1)NC(C(F)(F)F)C(F)(F)F`, for which the GI50 in the assay with MDA-MB-231 is 22.4 µM; in the assay on K562, 25.1 µM; with SNB-75 it was 17 µM; in the assay on SNB-19, 35.5 µM; in the assay on HCC 2998, 20 µM; in the assay with NCI-H522 it was 14.1 µM. Also, the 50% growth inhibitory concentration (GI50) in the assay on LOX IMVI was 22.9 µM; in the assay on A549, 26.9 µM; in the assay on RXF 393, 28.2 µM; with CCRF-CEM, 33.1 µM; in [1], 33.9 µM; in the assay with HL-60(TB), 26.3 µM. Also, the values for the 50% growth inhibitory concentration (GI50) in the assay on OVCAR-5 and in the assay on MDA-N were 27.5 µM and 23.4 µM, respectively. In addition, the growth at 100 µM with MCF7 was -10%; with SF-268 it was -39%; in the assay on NCI-H460, -74%.

On to `O=c1[nH]cc(F)c(=O)[nH]1` [FLUOROURACIL], for which the 50% growth inhibitory concentration (GI50) in the assay on MDA-MB-231 is 6.61 µM; in the assay with K562, 3.55 µM; in the assay with SNB-75, 79.4 µM; in the assay with SNB-19, 3.8 µM; in the assay on HCC 2998, 0.0525 µM; in the assay on NCI-H522 it was 7.24 µM. The GI50 in the assay on LOX IMVI was 0.245 µM; in the assay on NCI-H23, 0.331 µM; in the assay on A549, 0.191 µM; in the assay on RXF 393, 2.63 µM; with CCRF-CEM, 9.77 µM; in the assay on HL-60(TB) it was 2.29 µM. This compound showed a GI50 in the assay with OVCAR-5 of 11 µM.

Regarding `CNC(=O)Nc1ccccc1`, the 50% growth inhibitory concentration (GI50) in the assay on MDA-MB-231 is 100 µM; with K562 it was 100 µM; in the assay with SNB-75 it was 74.1 µM; with SNB-19, 100 µM; in the assay on HCC 2998, 100 µM; in the assay with NCI-H522, 100 µM. For the same compound, the 50% growth inhibitory concentration (GI50) (in the assay with LOX IMVI; with NCI-H23; in the assay on A549; with RXF 393; in the assay on CCRF-CEM; in assay [1]) was 100 µM each time. Further, the 50% growth inhibitory concentration (GI50) with HL-60(TB), in the assay with OVCAR-5 and with MDA-N was 100 µM each time.

Regarding `CCC(NC(=O)Nc1nccs1)(C(F)(F)F)C(F)(F)F`, the 50% growth inhibitory concentration (GI50) was 85.1 µM in the assay with MDA-MB-231; 34.7 µM in the assay on K562; 19.5 µM with SNB-75; over 100 µM in the assay with SNB-19; 74.1 µM in the assay on HCC 2998; 38 µM with NCI-H522. The GI50 was 72.4 µM with LOX IMVI; 44.7 µM in the assay with A549; 83.2 µM with RXF 393; 19.5 µM in the assay with CCRF-CEM; over 100 µM in the assay on OVCAR-5; 60.3 µM in the assay on MDA-N. For the same compound, the growth at 100 µM in the assay with MCF7 was 20%; in the assay on SF-268, 40%; in the assay with NCI-H460, 6%.

As to `CCC(NC(=O)Nc1nc2ccccc2s1)(C(F)(F)F)C(F)(F)F`, the concentration for 50% growth inhibition (GI50) was 16.2 µM with MDA-MB-231; 23.4 µM in the assay on K562; 1.45 µM in the assay on SNB-75; 20.9 µM with SNB-19; 19.1 µM with HCC 2998; 17 µM in the assay with NCI-H522. Further, the GI50 is 18.2 µM in the assay with LOX IMVI; 15.8 µM in the assay with A549; 17.4 µM in the assay with RXF 393; 23.4 µM with CCRF-CEM; 19.5 µM in the assay with OVCAR-5; 18.6 µM in the assay with MDA-N. Moreover, the growth at 100 µM in the assay with MCF7 was -79%; in the assay with SF-268, -94%; with NCI-H460 it was -93%.

As for `O=C(Nc1nccs1)NC(C(F)(F)F)C(F)(F)F`, the GI50 in the assay on MDA-MB-231 is 58.9 µM; in the assay with K562 it was 36.3 µM; in the assay on SNB-75, 55 µM; with SNB-19 it was 49 µM; in the assay with HCC 2998, 31.6 µM; in the assay with NCI-H522, 23.4 µM. Moreover, the GI50 in the assay on LOX IMVI was 58.9 µM; with A549, 60.3 µM; in the assay with RXF 393, 77.6 µM; in the assay with HL-60(TB), 72.4 µM; with OVCAR-5, 91.2 µM; in the assay with MDA-N, over 100 µM. In addition, the growth at 100 µM in the assay on MCF7 came to 35%; in the assay on SF-268 it was 20%; in the assay on NCI-H460, 22%.

Regarding `CC(NC(=O)Nc1nc2ccccc2s1)(C(F)(F)F)C(F)(F)F`, the concentration for 50% growth inhibition (GI50) in the assay with MDA-MB-231 was 34.7 µM; in the assay with K562, 17 µM; in the assay with SNB-75, 7.59 µM; in the assay on SNB-19, 24.5 µM; in the assay on HCC 2998, 38.9 µM; with NCI-H522 it was 24.5 µM. Also, the 50% growth inhibitory concentration (GI50) in the assay on LOX IMVI was 36.3 µM; in the assay on A549, 16.2 µM; in the assay with RXF 393 it was 64.6 µM; with CCRF-CEM it was 27.5 µM; in assay [1], 38.9 µM; in the assay on HL-60(TB), 97.7 µM. Also, the results for the GI50 with OVCAR-5 and in the assay on MDA-N were 81.3 µM and 97.7 µM, respectively. Further, the growth at 100 µM was 62% in the assay with MCF7, 28% in the assay on SF-268 and 43% with NCI-H460.

Source of the values: ChEMBL document CHEMBL1155222, “Synthesis and anticancer activity of N-bis(trifluoromethyl)alkyl-N'-thiazolyl and N-bis(trifluoromethyl)alkyl-N'-benzothiazolyl ureas” (2009).
